EBI2 antag = EBI2 receptor antagonists, beta-arrestin recruitment, primary screen, cell-based, luminescence, 7a,25-OHC stimulation, uHTS | inhibition, % at 5 µM | G-protein coupled receptor 183 (Homo sapiens), P32249 | 7a,25-OHC stimulated | 360,000 tested, 0.81% active; in the data active means inhibition above about 38%;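 further: enzyme fragment complementation signal reports receptor beta-arrestin coupling in cells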
Target sequence (P32249 whole entry, looked up, the tested form may be a part): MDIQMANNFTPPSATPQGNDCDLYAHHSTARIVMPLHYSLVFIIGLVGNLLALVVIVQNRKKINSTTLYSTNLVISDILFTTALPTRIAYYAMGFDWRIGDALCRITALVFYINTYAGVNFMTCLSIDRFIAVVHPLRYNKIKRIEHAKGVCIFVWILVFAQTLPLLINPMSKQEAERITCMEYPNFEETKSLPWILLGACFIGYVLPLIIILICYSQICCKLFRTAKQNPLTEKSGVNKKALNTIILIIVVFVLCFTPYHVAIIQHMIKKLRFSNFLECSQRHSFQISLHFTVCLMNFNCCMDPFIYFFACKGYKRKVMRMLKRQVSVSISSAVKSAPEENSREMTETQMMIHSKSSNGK
APJ ag = agonists of human apelin receptor APJ, primary screen, CHO-K1 cells, PathHunter beta-arrestin, luminescence; 330,000 tested, 0.11% active; P35414; 0% DMSO wells, 100% apelin; activation, % at 20 µM;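 active means activation more than six SD over the plate average, tested at 20 µM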
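Test system – PathHunter CHO-K1 APJ (AGTRL-1) beta-arrestin reporter cells · Input – 1000 cells/well · Compound – single test compound dose, 20 µM final, 1% DMSO · Times – compound stimulation 90 min at 25 °C, detection 60 min · Technique – beta-gal luminescence · Read-out basis – APJ–arrestin association signal · Control set – negative DMSO alone, positive Apelin-13 at 10 nM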
APJ antag = antagonists of human apelin receptor APJ, primary screen, CHO-K1 cells, beta-arrestin complementation, luminescence. inhibition, % at 20 µM. 330,000 tested, 0.32% active. AID 2521, 2010;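 active means inhibition above about 40% at 20 µM, limit read from the data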;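 further: cells challenged with 10 nM apelin-13 agonist together with compound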
H9c2 TAG inh = inhibitors of triacylglycerol accumulation, primary screen, cell-based, uHTS, fluorescence, H9c2. AID 651582, 2012. H9c2 cells, Nile Red lipid (TAG) fluorescence; cells loaded with 200 µM oleic acid. inhibition, % at 12.5 µM. 230,000 tested, 0.66% active;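 active means pattern-corrected inhibition of lipid staining of at least 50% with the nuclear-stain viability signal not falling by more than 50%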
CCR6 antagonist = CCR6 receptor antagonists, primary screen, cell-based, CHO-K1, luminescence, beta-arrestin, uHTS; C-C chemokine receptor type 6 (Homo sapiens), P51684; CHO-K1 CCR6 PathHunter beta-arrestin, CCL20-stimulated; inhibition, % at 20 µM; 340,000 tested, 0.49% active; AID 493098, 2011;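 active means compounds whose inhibition of the agonist-driven luminescence signal at 20 µM reaches about 50%, limit read from the data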;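 further: cells stimulated with CCL20 at 14 nM final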
CXCR6 inh = CXCR6 receptor inhibitors, primary screen, cell-based, beta-arrestin, luminescence, CHO-K1 PathHunter, 1536-well | C-X-C chemokine receptor type 6 (Homo sapiens), O00574 | inhibition, % at 20 µM | 360,000 tested, 0.36% active | AID 602244, 2012; in the data active means inhibition above about 34%, passing the limit was not always enough;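 further: antagonist mode with CXCL16 agonist at 10 nM final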
APJ antag conf = APJ antagonists blocking beta-arrestin recruitment, confirmation, cell-based, luminescence, single concentration, uHTS hits | shares compounds with APJ antag | antagonist mode | inhibition, % at 20 µM | 950 tested, 66% active; in the data active means inhibition above about 50%
CXCR6 confirm = CXCR6 receptor antagonists, confirmation, cell-based, single concentration, beta-arrestin, luminescence; shares compounds with CXCR6 inh; CHO-K1 CXCR6 PathHunter beta-arrestin; inhibition, % at 20 µM; 700 tested, 65% active;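 active means mean inhibition over four retests above 40%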;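 further: receptor stimulated with 10 nM CXCL16 agonist; beta-galactosidase fragment complementation upon beta-arrestin recruitment to receptor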
Numbers stand for hits; - = inactive; . = no result given. Compounds with a hit are over-represented: about 1.9% of the library has one in this group of screens.

SMILES | EBI2 antag | APJ ag | APJ antag | H9c2 TAG inh | CCR6 antagonist | CXCR6 inh | APJ antag conf | CXCR6 confirm
CC(C)(C)c1ccc(-n2nc(C#N)c(Cl)cc2=O)cc1 | 82 | - | 60 | . | - | 61 | 83 | 70
COc1cc(OC)cc(-c2sc3ccc(OC)cc3c2C#CC2(N)CCCCC2)c1 | - | - | - | - | - | - | . | .
Cc1cccn2c(=O)c(/C=C(\C#N)C(=O)NCc3ccccc3)c(N3CCC(C(N)=O)CC3)nc12 | - | - | 40.7 | - | - | - | - | .
COC(=O)c1ccccc1-c1c2ccc(=N)cc-2oc2cc(N)ccc12 | - | - | 49 | - | 67 | 45 | 75 | 62
CCN(c1ccc(OC)cc1)S(=O)(=O)c1ccc2c(c1)CC(C)N2C(=O)C1CC1 (centres undefined) | - | - | - | . | - | - | . | .
Cc1cccnc1Nc1nc(-c2ccccn2)cs1 | 76 | - | 80 | - | 72 | 72 | 103 | 89
CCCCSCCCNC(=O)Nc1ccc(CC)cc1 | - | - | - | - | - | - | . | .
FC(F)(F)c1cnc(NNC(=S)Nc2ccc(Cl)cc2)c(Cl)c1 | - | - | 64 | - | 94 | 72 | 117 | 84
NNc1nc(-c2ccccc2)c2cc(Br)ccc2n1 | - | - | - | . | - | - | . | .
CC(C)C(=O)NCCc1nc(-c2ccc(Cl)cc2)no1 | - | - | - | - | - | - | . | .
CC(=O)OCC1OC(n2cc(F)c(=O)[nH]c2=O)C(OC(C)=O)C1OC(C)=O (centres undefined) | - | - | - | - | - | - | . | .
CC(=O)Nc1ccc(S(=O)(=O)N(C)c2ccccc2)cc1 | - | - | - | . | - | - | . | .
CC(C)(C)c1ccc(S(=O)(=O)N2CCN(Cc3cc4c(cc3O)OCO4)CC2)cc1 | - | - | - | - | - | - | . | .
CCOc1ccc(/C=N/NC(=S)NC2CC3CC2C2C=CCC32)cc1 (centres undefined) | - | - | - | - | - | - | . | .
COc1ccc(C)c(-n2c(=O)n(Cc3ccccc3)c(=O)c3[nH]cnc32)c1 | - | - | 69 | - | 81 | 69 | 117 | 70
O=C(Nc1nc2c(F)cc(F)cc2s1)c1ccccn1 | 63 | - | 80 | - | 79 | 49 | 84 | 69
Cc1cc(C(=O)OCC(=O)c2ccc(Cl)c([N+](=O)[O-])c2)c2cccc(C)c2n1 | - | - | - | - | - | - | . | .
Cc1ccc(C(=O)COC(=O)CCN2C(=O)C3C4CCC(C4)C3C2=O)cc1[N+](=O)[O-] (centres undefined) | - | - | 50.2 | - | - | - | - | .
Cc1ccc(CN2CC(C(=O)N3CCN(c4ccccc4Cl)CC3)CC2=O)cc1 (centres undefined) | - | - | - | - | - | - | . | .
Cc1ccccc1CSCCNC(=O)CN(c1ccc2c(c1)OCO2)S(C)(=O)=O | - | - | - | . | - | - | . | .
O=C1NN(c2cccc(Br)c2)C(=O)/C1=C/c1ccc(-c2cc([N+](=O)[O-])ccc2O)o1 | - | - | 61 | - | 86 | 62 | 98 | .
COc1cc(/C=C/c2ccc3cccc(OC)c3n2)c(OC(C)=O)c([N+](=O)[O-])c1 | - | - | 45 | . | 53 | 41 | 75 | 44
C/C(=N\NC(=O)Cn1c(-c2ccccn2)nc2ccccc21)c1ccccc1 | - | - | 47 | . | 60 | 46 | 72 | 47
O=C(NNC(=S)Nc1ccccc1)Nc1ccccc1 | - | - | 43 | - | 54 | 71 | - | -
O=C(NC(=S)Nc1ccccc1O)c1cccnc1 | - | - | 47 | . | 59 | 42 | - | 43
SMILES | EBI2 antag | APJ ag | APJ antag | H9c2 TAG inh | CCR6 antagonist | CXCR6 inh | APJ antag conf | CXCR6 confirm
O=C(COc1ccc(-c2nnc(N3CCCCC3)c3ccccc23)cc1)N1CCCCC1 | - | - | - | - | - | - | . | .
CC(=O)N/N=C(/C)c1ccc(NC(=O)c2csc(C)c2C)cc1 | - | - | - | - | - | - | . | .
COc1ccc(-n2c(C)ccc2-c2ccccc2)cn1 | - | - | 79.4 | . | - | - | - | .
CCC(C)c1ccc(O)c(NC(=S)NC(=O)c2cccnc2)c1 (centres undefined) | - | - | 67 | - | 87 | 74 | 131 | 70
COC(=O)C[C@H]1CC[C@@H](NC(=O)Nc2c(C)noc2C)[C@@H](CO)O1 | - | . | . | . | . | . | . | .
CS(=O)(=O)c1ncc(Cl)c(C(=O)Nc2ccc(OC(F)F)cc2)n1 | - | - | 44 | . | 57 | 47 | 72 | 60
Nn1c(SCc2ccc(F)cc2)nnc1-c1ccncc1 | - | - | - | - | - | - | . | .
Cc1c(Nc2cc(Cl)c3nonc3c2[N+](=O)[O-])c(=O)n(-c2ccccc2)n1C | 61 | - | 83 | 102 | 91 | 88 | 115 | 105
COc1cc(/C=C2\SC(=S)N(NC(=O)c3cccc(O)c3)C2=O)ccc1O | - | - | 40.7 | . | 55.6 | 42.0 | 94.6 | .
Nc1ncc(-c2ccccc2)c(-c2ccc(OCc3ccccc3)cc2O)n1 | - | - | - | - | - | - | . | .
N=C1S/C(=C\c2ccco2)C(=O)N1c1nccs1 | - | - | 44 | - | 83 | 66 | 66 | 77
CC(=O)N1N=C(c2cccs2)CC1c1cccc([N+](=O)[O-])c1 (centres undefined) | - | - | 53 | - | 62 | 50 | 52 | 54
O=S(=O)(NNc1ncc(C(F)(F)F)cc1Cl)c1ccc(F)cc1F | - | - | - | - | - | - | . | .
Cc1cc(C)c2c(=O)n(CC(=O)Nc3ccc(Br)c(C)c3)sc2n1 | - | - | - | - | - | - | . | .
Cc1cc(C)c(S(=O)(=O)c2ccc(Cl)cc2)c(Cl)n1 | - | - | - | . | - | - | . | .
COc1ccc(C(O)(C(=O)NNc2ccc(C)cc2)c2cccs2)cc1 (centres undefined) | - | - | - | - | - | - | . | .
C[C@H]1CN([C@@H](C)CO)S(=O)(=O)c2ccc(Br)cc2O[C@H]1CN(C)C(=O)Cc1ccccc1 | - | . | . | - | . | - | . | .
O=C1c2ccccc2C(=O)N1CCCCc1cn(C[C@H]2CC[C@@H]([C@@H]3CC[C@H](Cn4cc(CCCCN5C(=O)c6ccccc6C5=O)nn4)O3)O2)nn1 | - | - | - | - | - | - | . | .
